Results published in BindingDB's records for doi:10.1021/acs.jmedchem.9b01421 (2019).

biological target: Capsid protein (Hepatitis B virus, UniProt Q03732); assay: Inhibition of capsid in HBV infected in human HepG.2.2.15 cells assessed as reduction of HBV DNA incubated for 5 days by quantitative PCR analysis
Summary of the method: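 HepG2.2.15 cells (HepG2-derived, stably carrying the HBV genome; kept in DMEM-F12 with 10% FBS, penicillin/streptomycin, 0.5 mg/mL G418) seeded at 3 × 10^4 cells/well and incubated overnight at 37 °C. Compounds were serially half-log diluted in DMSO and added in medium at 0.5% final DMSO. HBV DNA was extracted and quantified by qPCR.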

Sequence of Capsid protein (Q03732 whole entry): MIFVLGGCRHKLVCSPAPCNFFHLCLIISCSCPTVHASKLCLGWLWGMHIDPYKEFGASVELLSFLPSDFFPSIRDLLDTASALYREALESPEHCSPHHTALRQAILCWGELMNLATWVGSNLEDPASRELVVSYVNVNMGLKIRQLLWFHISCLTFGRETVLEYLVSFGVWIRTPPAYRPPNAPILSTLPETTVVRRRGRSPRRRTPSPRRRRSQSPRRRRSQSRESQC

Row | SMILES | EC50 [nM]
1 | COC(=O)C1=C(CN2CC(F)(F)C[C@H]2C(=O)O)NC(c2nccs2)=N[C@H]1c1ccc(F)c(F)c1 | 22
2 | CCOC(=O)C1=C(CN2CCOC[C@H]2C(=O)O)NC(c2nccs2)=N[C@H]1c1cc(F)c(F)c(F)c1 | 18
3 | CCOC(=O)C1=C(CN2CCOC[C@H]2C(=O)O)NC(c2nccs2)=N[C@H]1c1ccc(F)cc1F | 14
4 | CCOC(=O)C1=C(CN2CC(F)(F)C[C@H]2C(=O)O)NC(c2nccs2)=N[C@H]1c1ccc(F)cc1Cl | 10
5 | COC(=O)C1=C(CN2CCOC[C@H]2C(=O)O)NC(c2nccs2)=N[C@H]1c1ccc(Br)c(F)c1 | 10
6 | CCOC(=O)C1=C(CN2CCOC[C@H]2C(=O)O)NC(c2nccs2)=N[C@H]1c1ccc(C)c(F)c1 | 5
7 | CCOC(=O)C1=C(CN2CCOC[C@H]2C(=O)O)NC(c2nccs2)=N[C@H]1c1cccc(F)c1 | 15
8 | CCOC(=O)C1=C(CN2CCOC[C@H]2C(=O)O)NC(c2nccs2)=N[C@H]1c1ccc(Cl)c(F)c1 | 2
9 | CCOC(=O)C1=C(CN2CCOC[C@H]2C(=O)O)NC(c2nccs2)=N[C@H]1c1ccc(F)cc1 | 15
10 | COC(=O)C1=C(CN2CC(F)(F)C[C@H]2C(=O)O)NC(c2nccs2)=N[C@H]1c1ccc(F)cc1Cl | 3
11 | CCOC(=O)C1=C(CN2CCOC[C@H]2C(=O)O)NC(c2nccs2)=N[C@H]1c1ccc(F)c(F)c1F | 5

biological target: not listed separately; assay: Inhibition of capsid in HBV infected in human HepG.2.2.15 cells assessed as reduction of HBV DNA incubated for 5 days by quantitative PCR analysis

Row | SMILES | EC50 [nM]
12 | CCOC(=O)C1=C(CN2CCOC[C@H]2C(=O)O)NC(c2nccs2)=N[C@H]1c1ccc(Br)c(F)c1 | 3
13 | CCOC(=O)C1=C(CN2CCOC[C@H]2C(=O)O)NC(c2nccs2)=N[C@H]1c1ccc(F)cc1Cl | 2
14 | CCOC(=O)C1=C(CN2CCOC[C@H]2C(=O)O)NC(c2nccs2)=N[C@H]1c1ccc(F)c(Cl)c1 | > 1000
15 | CCOC(=O)C1=C(CN2CCOC[C@H]2C(=O)O)NC(c2nccs2)=N[C@H]1c1ccc(F)c(C#N)c1 | > 1000
16 | CCOC(=O)C1=C(CN2CCOC[C@H]2C(=O)O)NC(c2nccs2)=N[C@H]1c1ccc(F)c(Br)c1 | > 1000
17 | COC(=O)C1=C(CN2CCOC[C@H]2C(=O)O)NC(c2nccs2)=N[C@H]1c1ccc(Cl)c(F)c1 | 10
18 | COC(=O)C1=C(CN2CCOC[C@H]2C(=O)O)NC(c2nccs2)=N[C@H]1c1ccc(C)c(F)c1 | 28
19 | COC(=O)C1=C(CN2CCOC[C@H]2C(=O)O)NC(c2nccs2)=N[C@H]1c1ccc(F)c(F)c1 | 46
20 | CCOC(=O)C1=C(CN2CCOC[C@H]2C(=O)O)NC(c2nccs2)=N[C@H]1c1ccc(F)c(F)c1 | 11
